# High-throughput results deposited in PubChem by Broad Institute.
# Hits are enriched below; roughly 2.1% of the tested compounds scored in any of these assays.
# CAL PDZ FP-1 – CAL PDZ (human) peptide binding inhibition | Q9HD26 | purified CAL PDZ, TMR-peptide fluorescence polarization, 1 h | inhibition, % at 24.9 µM | 300,000 tested, 0.92% active;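 active = mean inhibition of at least 30% with at least half of replicates also reaching 30%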
# SR-BI HDL uptake – blocks mouse SR-BI lipid uptake from DiI-HDL; inhibition, % at 12.5 µM; 320,000 tested, 0.96% active; ldlA[mSR-BI] CHO cells, DiI-HDL uptake fluorescence, 3 h;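 active = mean replicate inhibition of at least 70% and a set share of replicates each scoring 70 or more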
# Target sequence (Q61009 whole entry, looked up): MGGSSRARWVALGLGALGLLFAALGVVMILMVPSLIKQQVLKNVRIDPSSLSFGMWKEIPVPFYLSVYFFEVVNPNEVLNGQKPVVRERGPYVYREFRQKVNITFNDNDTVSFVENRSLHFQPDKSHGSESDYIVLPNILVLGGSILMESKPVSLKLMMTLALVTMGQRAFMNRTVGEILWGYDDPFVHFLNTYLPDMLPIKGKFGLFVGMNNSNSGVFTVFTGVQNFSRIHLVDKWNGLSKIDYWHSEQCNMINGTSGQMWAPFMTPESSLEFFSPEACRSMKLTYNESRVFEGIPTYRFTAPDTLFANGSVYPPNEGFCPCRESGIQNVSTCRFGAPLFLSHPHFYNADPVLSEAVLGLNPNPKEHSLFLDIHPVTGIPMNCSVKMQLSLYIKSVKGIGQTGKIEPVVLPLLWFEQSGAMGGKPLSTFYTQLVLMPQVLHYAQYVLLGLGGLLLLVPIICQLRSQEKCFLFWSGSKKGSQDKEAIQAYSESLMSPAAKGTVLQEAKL
# SR-BI uptake up – SR-BI HDL lipid transfer activation; CHO ldlA[mSR-BI] cells, DiI-HDL uptake fluorescence, 3 h; 100 = double the neutral-control signal; activation, % at 12.5 µM; 320,000 tested, 0.096% active; AID 504775;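 active = mean replicate activation of at least 60% and every replicate at or above 60%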
#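 Test system: SR-BI-overexpressing, LDLR-lacking CHO cells. Measured by: DiI fluorescence, bottom read. Medium: Ham's F12 with 0.5% BSA, HEPES 25 mM, pH 7.4. Timing: 3 h uptake period with compound, 37 °C.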
# miR122 inh – blocks miR-122 activity in Huh7 sensor cells; 340,000 tested, 0.3% active; AID 602342; activation (reporter increase), % at 12.5 µM; Huh7 miR-122 Renilla luciferase sensor, 48 h; neutral wells = 0, positive control = 100;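 active = mean replicate activation score at least 90 and every replicate individually at or above 90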;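 note: higher luciferase means less miR-122 activity so hits act as miR-122 inhibitors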
# ARNT TACC3 PPI – disruptors of human ARNT/TACC3 interaction; inhibition, % at 9.99 µM; Q9Y6A5; 390,000 tested, 0.66% active; AlphaScreen His-ARNT PAS-B/GST-TACC3 binding, luminescence; TACC3 fragment carries E629A point mutation; AID 623870;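 active = mean inhibition of replicates at least 50% and at least half of replicates each reaching 50%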
# CAL PDZ FP-2 – inhibitors of human CAL PDZ peptide binding | Q9HD26 | purified CAL PDZ, TMR-peptide fluorescence polarization, 1 h | inhibition, % at 20 µM | 330,000 tested, 0.02% active;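 active = highest replicate inhibition of at least 40%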
#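 Test system: tagged CAL PDZ domain / Buffer or medium: sodium phosphate/NaCl buffer pH 7.4 with TCEP, IgG, Thesit / Reagent: TMR-labelled reporter peptide T*-PRC34 bound in PDZ groove / Compound dosing: single point, 20 µM / Schedule: 1 h incubation at room temperature before polarization reading / Technique: fluorescence polarization (mP) / Benchmarks: unlabelled peptide, DMSO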
# Numbers stand for hits; – = inactive; · = not tested or not shown; ! = repeats disagree.
SMILES,CAL PDZ FP-1,SR-BI HDL uptake,SR-BI uptake up,miR122 inh,ARNT TACC3 PPI,CAL PDZ FP-2
CCC(=O)N1[C@@H]2Cn3c(ccc(-c4cccc(F)c4)c3=O)[C@H]1[C@@H](C(=O)OC)[C@@H]2CO,·,·,·,–,–,·
COc1ccc(Cn2c(O)c(/C=N/NC(=O)c3ccccc3O)c(=O)[nH]c2=O)cc1,–,97,–,·,–,–
CCN(CC)C(=O)c1ccc(NC(=O)c2ccc3c(c2)NC(=O)CS3)cc1,–,72,–,·,–,–
CCC(C#N)(CC)P(=S)(c1ccccc1)c1ccccc1,–,–,63,·,–,–
COc1cccc(-c2ccc([C@@H]3[C@H]4CN(C(=O)Cc5ccncc5)CCCCN4[C@H]3CO)cc2)c1,·,·,·,–,·,·
C=CCn1c(O)c(N=Nc2c(C)n(C)n(-c3ccccc3)c2=O)c(=O)[nH]c1=S,–,–,–,–,63,–
Cc1c(N=Nc2c(O)[nH]c(=S)[nH]c2=O)c(=O)n(-c2ccccc2)n1C,–,–,–,–,61,–
CN(C)[C@@H]1C(=O)C(C(N)=O)=C(O)[C@@]2(O)C(=O)C3=C(O)c4c(O)cccc4[C@@](C)(O)C3C[C@@H]12 (stereo partly drawn),–,–,–,–,–,–
O=C(N/N=C/c1c(O)n(-c2cccc3ccccc23)c(=O)[nH]c1=O)c1ccncc1,–,–,–,–,68,–
CC(CO)(CO)N=Cc1c(O)n(-c2cccc3ccccc23)c(=O)[nH]c1=O,·,–,–,–,–,–
Cn1c(O)c(C(c2ccccn2)c2c(O)n(C)c(=S)n(C)c2=O)c(=O)n(C)c1=S,–,–,–,–,–,–
CCOc1ccc(-n2c(O)c(N=Nc3c(C)n(C)n(-c4ccccc4)c3=O)c(=O)[nH]c2=O)cc1,·,–,–,–,60,–
CN(C)[C@@H]1C(=O)C(C(N)=O)=C(O)[C@@]2(O)C(=O)C3=C(O)c4c(O)cccc4[C@@](C)(O)[C@H]3[C@H](O)[C@@H]12,–,–,–,–,52!,–
C=CCn1c(O)c(/C=N/NC(=O)CCCC)c(=O)[nH]c1=S,–,–,–,·,69,–
O=C(NN=Cc1ccc(N(CCCl)CCCl)cc1)c1cc(=O)[nH]c(=O)[nH]1,–,–,–,–,–,–
O=C(Cc1cccnc1)N1CCCCN2[C@H](C1)[C@@H](c1ccc(C#CC3CC3)cc1)[C@@H]2CO,·,·,·,–,·,·
Cc1ccc(-n2c(O)c(/C=N/NC(=O)c3ccncc3)c(=O)[nH]c2=O)cc1C,–,–,–,·,62,–
CCC(C)n1c(O)c(C=NC(C)c2ccccc2)c(=O)[nH]c1=S (stereo not drawn),·,–,–,·,–,–
CC1CN=C(Nc2ccc(F)c(Cl)c2)S1 (stereo not drawn),54,–,–,·,–,–
COC(=O)C[C@H]1CC[C@H]2NC[C@H](O)COC[C@@H]2O1,·,·,·,–,–,·
CC=Cc1ccc2n(c1=O)C[C@H]1[C@H](CO)[C@@H](C(=O)OC)[C@@H]2N1S(=O)(=O)c1ccccc1C (mixture of isomers),·,·,·,–,–,·
O=C(N/N=C/c1c(O)n(Cc2ccccc2)c(=O)[nH]c1=O)c1ccccc1O,–,117,–,–,63,–
CCCNC(=O)[C@H]1[C@H](CO)[C@H]2Cn3c(cccc3=O)[C@@H]1N2CCC,·,·,·,–,·,·
O=C(N/N=C/c1c(O)n(CCc2ccccc2)c(=O)[nH]c1=O)c1ccncc1,–,–,–,–,74,–
Fc1ccc(NC2=NCCS2)cc1Cl,·,–,–,–,–,–
SMILES,CAL PDZ FP-1,SR-BI HDL uptake,SR-BI uptake up,miR122 inh,ARNT TACC3 PPI,CAL PDZ FP-2
O=C(NN=Cc1ccc(N(CCCl)CCCl)cc1Cl)c1cccnc1,–,80,–,·,–,–
O=C(N/N=C/c1c(O)n(CCc2ccc(F)cc2)c(=O)[nH]c1=O)c1ccncc1,–,–,–,·,65,–
O=C(N/N=C/c1c(O)n(CCc2ccccc2)c(=O)[nH]c1=O)c1ccccc1O,–,·,·,·,–,–
CC=Cc1ccc2n(c1=O)C[C@H]1[C@H](CO)[C@@H](C(=O)OC)[C@@H]2N1CC1CC1 (mixture of isomers),·,·,·,–,–,·
CCCCCCC(=O)N/N=C/c1c(O)n(CCc2ccccc2)c(=O)[nH]c1=O,·,–,–,–,–,–
Cn1c(O)c(C(c2ccncc2)c2c(O)n(C)c(=S)n(C)c2=O)c(=O)n(C)c1=S,–,–,–,–,47,–
CCOc1ccc(N=Cc2c(O)n(-c3ccc(C)c(C)c3)c(=O)[nH]c2=O)cc1,·,·,·,–,·,·
COc1ccc(C#Cc2ccc([C@H]3[C@@H](CO)N4CCCCN(C(=O)Cc5ccncc5)C[C@@H]34)cc2)cc1,·,·,·,–,–,·
COc1cccc(NP(=O)(Oc2ccc(Cl)cc2)Oc2ccc(Cl)cc2)c1,–,–,–,·,·,–
O=P(Nc1ccccc1)(Nc1ccccc1)Oc1ccc(Cl)cc1,–,–,–,322,–,–
Cc1cccc(S(=O)(=O)N2[C@@H]3Cn4c(ccc(-c5cccc(F)c5)c4=O)[C@H]2[C@@H](C(=O)O)[C@@H]3CO)c1,·,·,·,–,·,·
CCCCCCC(=O)N/N=C/c1c(O)n(C2CC2)c(=S)[nH]c1=O,–,–,–,·,30,–
CSc1nc2ccccc2c(=O)n1-c1cccnc1,79,–,–,·,–,–
CCN(CC)C(=O)c1ccc(NC(=O)c2cccc(F)c2)cc1,–,–,–,–,–,–
COC(=O)c1nc(-c2ccc3c(n2)C(=O)C(N)=C(OC)C3=O)c(N)c(-c2ccc(OC)c(OC)c2O)c1C,–,–,–,–,45,–
CC1CN(c2ccc([N+](=O)[O-])cc2Cl)CCN1 (stereo not drawn),–,–,–,–,49,–
O=c1[nH]c(=O)n(Cc2ccccc2)c(O)c1/C=N/NCCO,·,·,·,–,·,·
CCCCCCC(=O)N/N=C/c1c(O)n(C(C)CC)c(=S)[nH]c1=O (stereo not drawn),–,–,–,–,50,–
C=CCn1c(O)c(C=NCCCOc2ccc(CC)cc2)c(=O)[nH]c1=S,–,–,–,·,–,–
CC=Cc1ccc2n(c1=O)C[C@@H]1[C@@H](CO)[C@H](C(=O)OC)[C@H]2N1CC1CCOCC1 (mixture of isomers),·,·,·,·,–,·
Cc1ccnc(NC(=O)CCCc2ccc(N(CCCl)CCCl)cc2)n1,51,–,–,–,–,–
CCN1[C@@H]2Cn3c(ccc(-c4ccc(OC)cc4)c3=O)[C@H]1[C@@H](C(=O)OC)[C@@H]2CO,·,·,·,·,–,·
O=C(Cc1ccccc1)N1CCCCN2[C@@H](CO)[C@H](c3ccc(-c4ccccc4)cc3)[C@@H]2C1,·,·,·,–,–,·
O=C(N/N=C/c1c(O)n(Cc2ccc(F)cc2)c(=O)[nH]c1=O)c1ccccc1O,–,75,–,–,·,–
COC(=O)[C@H]1[C@H](CO)[C@H]2Cn3c(cccc3=O)[C@@H]1N2C(=O)C1CCCC1,·,·,·,–,·,·
